The nature of one data set: Cytotoxicity assay. The format is cell-based, murine. The note with it: mouse, 3T3-L1 cells.
The subject of data set [1] is human visceral and subcutaneous preadipocytes. Kind of data set: Preadipocyte differentiation assay. The format is cell-based. In a few lines:
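Human visceral or subcutaneous preadipocytes (≤ passage 3) plated at 100,000 cells/well and grown to confluency. Day 0: induction medium ± hydrocortisone hemisuccinate (50 µg/mL) plus vehicle (0.2% DMSO), rosiglitazone (2 µM) or test compound (50, 100 µM); non-differentiating medium as control. Differentiation medium plus treatment from 48 h, refreshed every 48–72 h for 9–14 days. Fixed in 10% buffered formaldehyde; Oil Red O relatively quantified.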

Another data set relates to 3T3-L1. Kind of data set: Cytotoxicity assay. The format is cell-based, murine. The note with it: 3T3-L1; tested concentrations up to 1mM.
Data set [2] has as its system 3T3-L1 adipogenesis gene transcripts. Kind of data set: qRT-PCR gene expression during 3T3-L1 adipogenesis. It counts as cell-based, murine. In outline:
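Steady-state transcript levels measured by qRT-PCR in 3T3-L1 cells going through the induction/insulin differentiation protocol, on days 0, 1, 2 and 7. Treated cells compared with differentiating-medium and non-differentiating-medium controls.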

The test system of another data set is 11β-HSD2. Conditions: cited from earlier work.
The next data set has as its target T1, Human GR (Homo sapiens, UniProt P04150).
T1 sequence (P04150 1-777): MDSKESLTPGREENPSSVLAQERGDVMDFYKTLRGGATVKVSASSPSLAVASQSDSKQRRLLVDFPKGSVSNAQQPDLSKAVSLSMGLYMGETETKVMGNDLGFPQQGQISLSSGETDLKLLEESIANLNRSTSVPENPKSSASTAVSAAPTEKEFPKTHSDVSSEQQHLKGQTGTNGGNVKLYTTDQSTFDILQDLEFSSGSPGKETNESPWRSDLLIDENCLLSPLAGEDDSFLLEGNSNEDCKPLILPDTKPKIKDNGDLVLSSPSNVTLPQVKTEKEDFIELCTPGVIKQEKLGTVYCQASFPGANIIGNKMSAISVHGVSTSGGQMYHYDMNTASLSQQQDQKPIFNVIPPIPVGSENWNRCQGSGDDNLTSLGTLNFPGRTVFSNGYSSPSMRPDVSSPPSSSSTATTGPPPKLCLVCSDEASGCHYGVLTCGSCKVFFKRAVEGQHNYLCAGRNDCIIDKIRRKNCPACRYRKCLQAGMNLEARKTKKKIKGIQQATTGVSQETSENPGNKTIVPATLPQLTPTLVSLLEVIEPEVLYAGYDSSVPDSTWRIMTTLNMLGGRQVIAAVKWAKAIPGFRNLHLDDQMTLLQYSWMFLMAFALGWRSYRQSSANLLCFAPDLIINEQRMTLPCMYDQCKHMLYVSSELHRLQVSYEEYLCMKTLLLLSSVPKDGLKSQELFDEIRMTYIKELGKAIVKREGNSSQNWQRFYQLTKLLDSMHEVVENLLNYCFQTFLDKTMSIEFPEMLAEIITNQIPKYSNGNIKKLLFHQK
Kind of data set: Human glucocorticoid receptor. The format is cell-based. The note with it: transiently GR-transfected MDA-MB-231 cells, 100 nM dexamethasone, 50 μM CA. In outline: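 MDA-MB-231 cells transiently transfected, via Lipofectin, with a GR response element–luciferase reporter or a negative-control reporter. Seeded at 5000 cells/well for 12 h at 37 °C, then switched to phenol red–free DMEM with 2% charcoal-stripped FBS. Test compound (50 µM) or DMSO added 1 h before 100 nM dexamethasone induction; 4 h treatment. Luciferase luminescence read; n = 3, means ± SEM.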

For a further data set, the system named is 3T3-L1 cells. Kind of data set: Mitochondria evaluation by confocal microscopy. The note with it: 3T3-L1 adipogenesis assay, day 7, CA 50 μM. The format is cell-based, murine. In a few lines:
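3T3-L1 cells put through the adipogenesis protocol in 8-well chambers, test compound 50 µM. On day 7, live cells stained with MitoTracker Deep Red (50 nM final) and Hoechst 33342, PBS-washed, and imaged by spinning-disk confocal at 63×. Mean mitochondrial tracker intensity quantified.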

In data set [3] the test system is 11β-HSD1, PPARγ, PGC-1α protein expression in 3T3-L1. Kind of data set: Western blot analysis during 3T3-L1 adipogenesis. It counts as cell-based, murine. In outline:
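3T3-L1 cells in non-differentiating medium, differentiating medium, differentiating medium + rosiglitazone, or differentiating medium + test compound (50 µM); sampled on days 3 and 7. Lysed in Tris/NaCl/EDTA/EGTA buffer with Triton X-100, deoxycholate, SDS, glycerol and protease/phosphatase inhibitors. 30 µg total protein loaded; tubulin used as loading control. Bands quantified; n = 3, means ± SEM.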
In general terms: In western blotting, separated proteins are transferred to a membrane and probed.

Data set [4] has as its system 11β-HSD1 in J774.1 macrophage. Conditions: LPS activated murine J774.1 macrophage; cited from earlier work.
The target of the next data set is T2, Human PPARγ (Homo sapiens, UniProt P37231).
T2 sequence (P37231 238-505 limits assumed): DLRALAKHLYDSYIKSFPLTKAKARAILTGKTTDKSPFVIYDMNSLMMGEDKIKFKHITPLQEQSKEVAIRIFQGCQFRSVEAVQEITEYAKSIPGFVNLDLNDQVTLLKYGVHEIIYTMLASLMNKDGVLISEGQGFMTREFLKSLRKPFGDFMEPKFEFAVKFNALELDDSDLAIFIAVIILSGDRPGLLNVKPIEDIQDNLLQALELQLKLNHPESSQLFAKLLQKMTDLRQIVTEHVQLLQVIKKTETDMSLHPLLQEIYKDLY
Kind of data set: Human PPARγ reporter antagonist assay. It counts as cell-based. The note with it: stimulation by rosiglitazone (20 nM); 40 μM to 2 nM.

The test system of data set [5] is Normal mouse fibroblast (ATCC: CRL-2907). Kind of data set: Nascent. It counts as cell-based. Conditions: CA 50 μM, 2 h. In outline: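 Mouse embryonic fibroblasts (CRL-2907) seeded at 2 × 10^4/well on 1% gelatin-coated slides and cultured 12 h at 37 °C in phenol red–free IMDM with 10% FBS. Test compound (50 µM) or DMSO given 2 h before click labelling with an alkyne o-propargyl-puromycin probe. Cycloheximide (20 nM, 30 min prior) served as positive control. Confocal imaging at 20×; whole-image montage quantified.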

The subject of a further data set is 3T3-L1 preadipocytes. Kind of data set: Preadipocyte differentiation assay. It counts as cell-based, murine. In a few lines: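 3T3-L1 cells (passages 1–16) seeded at 2.5 × 10^5/well on 0.1% gelatin. Day 0, 24 h after near-confluence: switched to induction DMEM (high glucose, 10% FBS, 0.5 mM IBMX). After 48 h: DMEM + 10% FBS + 10 µg/mL insulin. Negative control kept in non-differentiating medium; positive control differentiating medium + DMSO. Test compound 50–100 µM; run to day 7–10. Oil Red O stained; extracted dye read at 462 nm.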

In a further data set the target is Human 11β-HSD1 (Homo sapiens, UniProt P28845, C272S). Kind of data set: Biochemical assay of 11β-HSD1. Conditions: 11β-HSD1 Ki.
Human 11β-HSD1, sequence (P28845 24-292 C272S): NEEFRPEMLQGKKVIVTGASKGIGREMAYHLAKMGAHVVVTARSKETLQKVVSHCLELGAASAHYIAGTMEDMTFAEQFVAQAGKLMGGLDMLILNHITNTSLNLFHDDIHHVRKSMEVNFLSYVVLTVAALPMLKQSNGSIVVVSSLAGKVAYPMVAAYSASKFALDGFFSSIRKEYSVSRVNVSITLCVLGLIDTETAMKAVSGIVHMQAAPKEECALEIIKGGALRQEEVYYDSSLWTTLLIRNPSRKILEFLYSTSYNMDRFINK
Another data set can be described thus: Solubility. The format is physicochemical.

By EC50 is commonly meant the concentration at which the effect is half-maximal. Lower therefore signals higher potency in that assay.

Entries after “also recorded” stand apart in the source; their conditions may differ. Bounds are passed on as bounds.

Turning to `CC1=CC[C@@]2(C[C@H]1O)[C@@H](C(C)C)CC[C@H]2C(=O)O` (single isomer, unassigned) [ent-1, (−)-Colletoic Acid], the EC50 at 72 h in “Cytotoxicity assay” is greater than 500 µM.
Turning to `CC1=CC[C@@]2(C[C@@H]1O)[C@@H](C(=O)O)CC[C@H]2C(C)C` [Compound 1, (+)-colletoic acid], in data set [1] (human preadipocytes), the “effect when added at day 3 after induction” value is recorded as “no quantifiable effect”. Moreover, the “inhibition of adipogenesis in human preadipocytes” value in data set [1] (human visceral and subcutaneous preadipocytes, 10–14 days, CA 50–100 μM) is recorded as “modest inhibition of adipogenesis”. Further, in the data set on 3T3-L1, the “cytotoxicity (cell viability)” value is given as “no cytotoxicity”. The compound also returned an EC50 at 72 h in the data set “Cytotoxicity assay” greater than 500 µM. In addition, the “FABP4 and FASN mRNA expression, lower than in differentiated control cells” value in data set [2] (3T3-L1) is “at least 10 fold”. For the same compound, the “PGC-1α mRNA expression, differentiated control cells versus CA-treated cells” value in data set [2] (3T3-L1) is reported as “at least ten-fold greater”. Moreover, in data set [2] (3T3-L1, day 1–2, vs differentiated control), the “C/EBPα, β and δ mRNA expression” value is “significant reduction”. Besides, the “PPARγ and PGC-1α mRNA expression level” value in data set [2] (3T3-L1, vs differentiated cells) is “greatly reduced”. Moreover, the “11β-HSD1 mRNA expression” value in data set [2] (3T3-L1, vs differentiated control cells) is recorded as “reduced”. For the same compound, the 11β-HSD2 inhibition result with 11β-HSD2 is reported as “no observable 11β-HSD2 inhibition”. The GR activation result at Human GR is recorded as “did not inhibit GR activation”. In addition, the “mitochondrial mass (mitochondrial tracker mean intensity)” value in the data set on 3T3-L1 cells is “less mitochondrial mass”. In addition, the “PGC-1α, 11β-HSD1 and PPARγ protein expression” value is listed as “No significant change” in data set [3] (3T3-L1, day 3, CA 50 μM) and “down-regulation” in data set [3] (3T3-L1, day 7, CA 50 μM). The “conversion of [3H]-cortisone to [3H]-cortisol” value in data set [4] is on record as “inhibits the conversion”. For the same compound, at Human PPARγ, the PPARγ antagonistic activity entry was “no quantifiable PPARγ antagonistic activity”. Further, the “global protein synthesis compared to DMSO control” value in data set [5] is “No significant changes”. In addition, in the data set with 3T3-L1 preadipocytes (3T3-L1), the “effect on adipogenesis when added after day 3” value is reported as “little to no significant effect”. In addition, the “inhibition of adipogenesis (Oil Red O staining)” value in the data set on 3T3-L1 preadipocytes (3T3-L1, 7 days, compound added at induction, CA 50–100 μM) was “clearly inhibited adipogenesis”. Also, the “lipid droplets (LipidTox) compared to NDM control cells” value in the data set on 3T3-L1 preadipocytes (3T3-L1, CA 50 μM) is given as “no significant difference”.
`CC1(C)[C@@H](OC(=O)CCC(=O)O)CC[C@]2(C)[C@H]3C(=O)C=C4[C@@H]5C[C@@](C)(C(=O)O)CC[C@]5(C)CC[C@@]4(C)[C@]3(C)CC[C@@H]12` [Compound 4, carbenoxolone, reference compound]: in the data set “Cytotoxicity assay”, the EC50 at 72 h was greater than 500 µM.
In the data set “Cytotoxicity assay”, `COC(=O)[C@H]1CC[C@@H](C(C)C)[C@@]12CC=C(C)[C@@H](O)C2` [Compound 5] returned a 50% effective concentration (EC50) at 72 h greater than 500 µM.
In the data set “Cytotoxicity assay”, `CC1=CC[C@@]2(C[C@@H]1O)[C@@H](C(N)=O)CC[C@H]2C(C)C` [Compound 6] registered an EC50 at 72 h greater than 500 µM.
For `CC1=CC[C@@]2(C[C@@H]1O)[C@H](C(=O)O)CC[C@H]2C(C)C` [Compound 7], the EC50 at 72 h in the data set “Cytotoxicity assay” was greater than 500 µM.
In the case of `CC(=O)O[C@H]1C[C@]2(CC=C1C)[C@@H](C(=O)O)CC[C@H]2C(C)C` [Compound 8], in the data set “Cytotoxicity assay”, the EC50 at 72 h was greater than 500 µM.
Still for that read-out and setting: with `CC1=CC[C@@]2(CC1=O)[C@@H](C(=O)O)CC[C@H]2C(C)C` [Compound 9] the figure was greater than 500 µM.
On the same count and under the same terms, for `CC1=CC[C@@]2([C@H](O)C1)[C@@H](C(=O)O)CC[C@H]2C(C)C` [Compound 10] the value was greater than 500 µM.
As to `CC(=O)O[C@@H]1C[C@@](C)(O)CC[C@]12[C@@H](C(=O)O)CC[C@H]2C(C)C` [Compound 11], the concentration for a half-maximal effect (EC50) at 72 h in “Cytotoxicity assay” is greater than 500 µM.
For the compound `CC(C)[C@@H]1CC[C@H](C(=O)O)[C@]12C[C@@H](O)[C@@](C)(O)[C@@H](O)C2` [Compound 12], in the data set “Cytotoxicity assay”, the EC50 at 72 h was greater than 500 µM.
In turn, `C=C1CC[C@@]2(C(OC)[C@@H]1O)[C@@H](C(=O)O)CC[C@H]2C(C)C` (stereo partly shown) [Compound 13] gave a half-maximal effective concentration (EC50) at 72 h in the data set “Cytotoxicity assay” greater than 500 µM.
As for `C=C1CC[C@@]2(C[C@@H]1OC(C)=O)[C@@H](C(=O)O)CC[C@H]2C(C)C` [Compound 14], the EC50 at 72 h in the data set “Cytotoxicity assay” is greater than 500 µM.
On to `C=C1CC[C@@]2(C[C@@H]1O)[C@@H](C(=O)O)CC[C@H]2C(C)C` [Compound 15], for which the concentration for a half-maximal effect (EC50) at 72 h in “Cytotoxicity assay” was greater than 500 µM.
For `C=C1CC[C@]2(C[C@@H]1O)[C@H](C)CC[C@@H]2C(=O)O` [Compound 16], the concentration for a half-maximal effect (EC50) at 72 h in “Cytotoxicity assay” is greater than 500 µM. Moreover, the “activity relative to compound 15” value at Human 11β-HSD1 is on record as “five-fold less activity”.
The compound `CC1=CC[C@@]2([C@H](O)C1)[C@@H](C(=O)O)CC[C@H]2C1CCCCC1` [Compound 18] yielded an EC50 at 72 h in “Cytotoxicity assay” greater than 500 µM.
Regarding `CC1=CC[C@@]2(C=C1)[C@@H](C(=O)O)CC[C@H]2C1CCCCC1` [Compound 19], the solubility properties entry in the data set “Solubility” is “acceptable and similar to CA”.
For the compound `CC1=CC[C@@]2(C[C@@H]1O)[C@@H](C(=O)O)CC[C@H]2C1CCCCC1` [Compound 20], the solubility properties entry in “Solubility” is “acceptable and similar to CA”. In the data set “Cytotoxicity assay”, this compound came in with an EC50 at 72 h greater than 500 µM. Moreover, at Human 11β-HSD1, the “increase of potency over CA” value is “three-fold increase of potency; also recorded: three-fold increase in potency”.

The values are drawn from publication PMC8688139 (Journal of medicinal chemistry, 2019).
